Reference: ChEMBL document CHEMBL4014306, “Pyrazolopyrimidines as Potent Stimulators for Transient Receptor Potential Canonical 3/6/7 Channels” (J Med Chem, 2017)
Calls of active or inactive are those of the source. The calls are words filed in the database; no cut-off is given here.

Assays:
Assay type in all cases: cell-based
[1] = target: T1, Short transient receptor potential channel 3 (Homo sapiens) (UniProt Q13507); assay: Agonist activity at human TRPC3 expressed in HEK293 cells assessed as induction of channel current at 10 uM measured for 2.5 mins in presence of 0.5 mM Ca2+ by whole cell patch-clamp method
T1 sequence (whole entry): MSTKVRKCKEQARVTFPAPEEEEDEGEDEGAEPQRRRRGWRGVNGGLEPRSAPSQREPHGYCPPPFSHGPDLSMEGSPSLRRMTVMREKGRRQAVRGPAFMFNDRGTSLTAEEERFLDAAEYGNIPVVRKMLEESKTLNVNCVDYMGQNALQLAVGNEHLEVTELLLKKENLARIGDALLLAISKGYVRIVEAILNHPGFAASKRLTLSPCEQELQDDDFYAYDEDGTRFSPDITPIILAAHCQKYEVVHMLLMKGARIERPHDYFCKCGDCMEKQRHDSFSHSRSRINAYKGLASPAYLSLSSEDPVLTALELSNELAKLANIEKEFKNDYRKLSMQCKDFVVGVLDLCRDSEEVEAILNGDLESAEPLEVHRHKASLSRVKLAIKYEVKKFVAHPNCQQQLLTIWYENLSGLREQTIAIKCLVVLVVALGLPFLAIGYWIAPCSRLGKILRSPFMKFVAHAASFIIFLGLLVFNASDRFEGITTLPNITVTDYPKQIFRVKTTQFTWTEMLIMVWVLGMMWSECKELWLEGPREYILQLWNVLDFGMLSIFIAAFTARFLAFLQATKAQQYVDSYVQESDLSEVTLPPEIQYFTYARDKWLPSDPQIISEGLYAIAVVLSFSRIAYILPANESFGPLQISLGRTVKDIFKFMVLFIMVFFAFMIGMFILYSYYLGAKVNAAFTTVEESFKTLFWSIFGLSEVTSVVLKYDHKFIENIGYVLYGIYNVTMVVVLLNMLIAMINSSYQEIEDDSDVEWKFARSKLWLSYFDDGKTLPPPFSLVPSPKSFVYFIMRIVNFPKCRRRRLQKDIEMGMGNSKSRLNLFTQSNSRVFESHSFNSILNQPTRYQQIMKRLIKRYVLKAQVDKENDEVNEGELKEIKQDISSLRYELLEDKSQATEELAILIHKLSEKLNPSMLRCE
In short: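 Whole-cell recording of human TRPC3 HEK293 cells in bath with 0.5 mM Ca2+. Pipette had 400 nM free Ca2+ buffered by BAPTA. Ramps +100 to −100 mV every 1 s. Compound at 10 μM applied by perfusion; I–V compared against basal.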

[2] = target: T2, Short transient receptor potential channel 3 (Rattus norvegicus) (UniProt Q9JMI9); assay: Agonist activity at TRPC3 in rat primary glomerular mesangial cells assessed as increase in intracellular calcium level at 1 uM by Fluo4-AM dye-based fluorescence assay
T2 sequence (whole entry): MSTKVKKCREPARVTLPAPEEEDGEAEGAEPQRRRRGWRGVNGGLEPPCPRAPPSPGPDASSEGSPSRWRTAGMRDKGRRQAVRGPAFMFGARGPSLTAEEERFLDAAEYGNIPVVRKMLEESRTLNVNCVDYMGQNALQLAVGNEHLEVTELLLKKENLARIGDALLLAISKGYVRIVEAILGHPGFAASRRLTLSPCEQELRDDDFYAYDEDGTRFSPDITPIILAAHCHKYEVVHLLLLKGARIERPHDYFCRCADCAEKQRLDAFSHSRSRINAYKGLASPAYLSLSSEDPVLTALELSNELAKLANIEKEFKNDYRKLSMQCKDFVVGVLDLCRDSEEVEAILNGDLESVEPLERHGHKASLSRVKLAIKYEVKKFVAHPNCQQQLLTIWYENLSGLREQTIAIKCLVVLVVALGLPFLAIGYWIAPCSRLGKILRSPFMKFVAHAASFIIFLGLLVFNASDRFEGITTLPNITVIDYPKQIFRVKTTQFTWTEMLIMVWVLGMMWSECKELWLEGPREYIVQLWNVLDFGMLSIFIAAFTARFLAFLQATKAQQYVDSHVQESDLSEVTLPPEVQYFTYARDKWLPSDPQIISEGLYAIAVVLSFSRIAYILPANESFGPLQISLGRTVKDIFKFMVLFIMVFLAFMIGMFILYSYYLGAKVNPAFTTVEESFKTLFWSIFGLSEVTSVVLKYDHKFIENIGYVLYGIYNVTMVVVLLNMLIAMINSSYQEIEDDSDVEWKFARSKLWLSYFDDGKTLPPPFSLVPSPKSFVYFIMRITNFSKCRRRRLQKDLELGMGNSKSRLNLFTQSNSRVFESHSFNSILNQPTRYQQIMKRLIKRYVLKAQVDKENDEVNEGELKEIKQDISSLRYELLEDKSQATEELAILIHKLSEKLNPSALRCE
In short: (§1)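 Rat glomerular mesangial cells, isolated by graded sieving from male Sprague–Dawley rats, collagenase-digested, cultured in RPMI 1640 with 17% FBS. Grown overnight on coverslips, then loaded with 10 μM Fluo4-AM and 0.02% pluronic F-127 for 1 h at 37 °C in 1 mM Ca2+ saline, pH 7.4. Compound at 1 μM. Confocal imaging, ex 488/em 515 nm, read as F/F0. For the 2-APB condition, 30 μM 2-APB for 2 min beforehand and kept during compound application.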

[3] = target: T2, Short transient receptor potential channel 3 (Rattus norvegicus); assay: Agonist activity at TRPC3 in rat primary glomerular mesangial cells assessed as increase in intracellular calcium level at 1 uM in presence of TRPC inhibitor […] by Fluo4-AM dye-based fluorescence assay; in short: as §1

Activity [2]	Activity [3]	SMILES	Activity [1]
–	–	CCOC(=O)N1CCC(c2cc(O)n3nc(C)c(-c4ccc(F)cc4)c3n2)CC1	Active
Active	inactive	Cc1nn2c(O)cc(C3CCN(C(=O)OCc4ccccc4)CC3)nc2c1-c1ccc(F)cc1	–
